This note sets out measurements from article PMC11447854 (ACS Omega, 2024).

In assay [1] the test system is HeLa cells. Kind of assay: cells. Format: cell-based, human. The note with it: for IC50: Homo sapiens, HeLa, 24 h, read-out: cell-based IC50 (HeLa, μM); for F, activity fold compared to hit compounds, F = IC50(Hit)/IC50(Lead): from HeLa IC50, hit = 6a, 7a or 8a of the same series; for activity improvement compared to gefitinib (fold): HeLa cells, IC50 versus commercial drug gefitinib.

The target in assay [2] is T1, rhCOX-2 (Homo sapiens, UniProt P35354).
T1 sequence (P35354 18-604): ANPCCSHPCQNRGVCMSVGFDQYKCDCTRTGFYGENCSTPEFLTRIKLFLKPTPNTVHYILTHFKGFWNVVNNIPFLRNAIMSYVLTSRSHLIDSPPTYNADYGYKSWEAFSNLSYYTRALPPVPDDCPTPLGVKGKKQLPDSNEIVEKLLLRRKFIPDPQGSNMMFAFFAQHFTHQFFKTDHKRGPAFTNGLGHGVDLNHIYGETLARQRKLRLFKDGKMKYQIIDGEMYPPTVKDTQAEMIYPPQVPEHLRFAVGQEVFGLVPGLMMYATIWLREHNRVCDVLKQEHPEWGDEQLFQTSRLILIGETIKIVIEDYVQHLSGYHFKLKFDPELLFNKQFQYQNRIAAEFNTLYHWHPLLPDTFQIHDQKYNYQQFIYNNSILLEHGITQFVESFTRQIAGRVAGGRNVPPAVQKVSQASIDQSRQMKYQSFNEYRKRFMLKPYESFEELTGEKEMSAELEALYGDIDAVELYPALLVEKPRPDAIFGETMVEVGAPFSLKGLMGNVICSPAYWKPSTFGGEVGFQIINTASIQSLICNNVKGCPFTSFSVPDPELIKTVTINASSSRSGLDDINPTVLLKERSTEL
Kind of assay: COX-2 enzyme-based activity test. Format: biochemical.

For assay [3], the system named is HEK293 cells. Kind of assay: CCK8 proliferation inhibition assay, HEK293 normal cells. The note with it: for IC50: Homo sapiens, HEK293, read-out: cell-based IC50 (HEK293, μM); for SI = IC50(HEK293)/IC50(HeLa): fold selectivity for cancer cells (HeLa) over normal cells (HEK293). The class given is cell-based, human. A digest of the protocol: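 HEK293 and HeLa cells were seeded at 5000 cells/well and grown 24 h at 37 °C, 5% CO2. They were then exposed 24 h to test compound at 1.0–10.0 mg/L in serum-free medium, alongside untreated, DMSO-solvent and gefitinib controls. After a PBS wash and 3 h with CCK8, […]. IC50 came from inhibition relative to control. SI = IC50(HEK293)/IC50(HeLa).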

With `C/C(=N\NC(=O)C(C)c1ccc(CC(C)C)cc1)c1cc2cc(F)ccc2oc1=O` (centres unmarked) [6b, (E)-N′-(1-(6-Fluoro-2-oxo-2H-chromen-3-yl)ethylidene)-2-(4-isobutylphenyl)propanehydrazide], in assay [1], the IC50 came to 2.59 µM and the “F, activity fold compared to hit compounds, F = IC50(Hit)/IC50(Lead)” value (shortened to “F, activity fold”) was determined as 1.78.
Take `C/C(=N\NC(=O)C(C)c1ccc(CC(C)C)cc1)c1cc2cc(Cl)cc(Cl)c2oc1=O` (centres unmarked) [6f, (E)-N′-(1-(6,8-Dichloro-2-oxo-2H-chromen-3-yl)ethylidene)-2-(4-isobutylphenyl)propanehydrazide]: the values for the IC50 in assay [2] and in assay [1] were 1.51 µM and 4.34 µM, respectively. Moreover, the “F, activity fold” value in assay [1] turned out to be 1.06.
Consider `CC(C)Cc1ccc(C(C)c2nnc(-c3cc4cc(Cl)ccc4oc3=O)o2)cc1` (centres unmarked) [8c, 6-Chloro-3-(5-(1-(4-isobutylphenyl)ethyl)-1,3,4-oxadiazol-2-yl)-2H-chromen-2-one], for which, in assay [1], the IC50 came to 82.2 µM and the “F, activity fold” value is 0.06.
As to `CC(C)Cc1ccc(C(C)C(=O)NNC(=O)c2cc3cc(Cl)cc(Cl)c3oc2=O)cc1` (centres unmarked) [7g, 6,8-Dichloro-N′-(2-(4-isobutylphenyl)propanoyl)-2-oxo-2H-chromene-3-carbohydrazide], in assay [1], the “activity improvement compared to gefitinib (fold)” value is reported as “approximately 10 fold”; the IC50 is 0.783 µM; the “F, activity fold” value was determined as 5.89. Moreover, in assay [3], the concentration for half-maximal inhibition (IC50) came to 20 µM and the “SI = IC50(HEK293)/IC50(HeLa)” value is 25.49.
On to `CC(C)Cc1ccc(C(C)C(=O)O)cc1` (centres unmarked) [ibuprofen, reference compound], for which, in assay [1], the IC50 was above 200 µM.
As to `Cc1ccc2oc(=O)c(C(=O)NNC(=O)C(C)c3ccc(CC(C)C)cc3)cc2c1` (centres unmarked) [7b, N′-(2-(4-Isobutylphenyl)propanoyl)-6-methyl-2-oxo-2H-chromene-3-carbohydrazide], in assay [1], the IC50 was 42.7 µM and the “F, activity fold” value came out at 0.11.
On to `CC(C)Cc1ccc(C(C)c2nnc(-c3cc4cc(F)ccc4oc3=O)o2)cc1` (centres unmarked) [8b, 6-Fluoro-3-(5-(1-(4-isobutylphenyl)ethyl)-1,3,4-oxadiazol-2-yl)-2H-chromen-2-one], for which, in assay [1], the half-inhibitory concentration (IC50) worked out at 122 µM and the “F, activity fold” value turned out to be 0.04.
Take `CC(C)Cc1ccc(C(C)c2nnc(-c3cc4cc(Cl)cc(Cl)c4oc3=O)o2)cc1` (centres unmarked) [8d, 6,8-Dichloro-3-(5-(1-(4-isobutylphenyl)ethyl)-1,3,4-oxadiazol-2-yl)-2H-chromen-2-one]: the half-maximal inhibitory concentration (IC50) in assay [1] was above 200 µM.
For `Cc1ccc2oc(=O)c(-c3nnc(C(C)c4ccc(CC(C)C)cc4)o3)cc2c1` (centres unmarked) [8f, 3-(5-(1-(4-Isobutylphenyl)ethyl)-1,3,4-oxadiazol-2-yl)-6-methyl-2H-chromen-2-one], in assay [1], the IC50 came out at 42.3 µM and the “F, activity fold” value amounted to 0.11.
Regarding `CC(C)Cc1ccc(C(C)C(=O)NNC(=O)c2cc3ccc(O)cc3oc2=O)cc1` (centres unmarked) [7c, 7-Hydroxy-N′-(2-(4-isobutylphenyl)propanoyl)-2-oxo-2H-chromene-3-carbohydrazide], in assay [1], the IC50 worked out at 8.92 µM and the “F, activity fold” value came out at 0.52.
On the same counts, the results for `C/C(=N\NC(=O)C(C)c1ccc(CC(C)C)cc1)c1cc2cc(C)ccc2oc1=O` (centres unmarked) [6e, (E)-2-(4-Isobutylphenyl)-N′-(1-(6-methyl-2-oxo-2H-chromen-3-yl)ethylidene)propanehydrazide] are 2.19 µM and 2.11.
For `C/C(=N\NC(=O)C(C)c1ccc(CC(C)C)cc1)c1cc2ccccc2oc1=O` (centres unmarked) [6a, (E)-2-(4-Isobutylphenyl)-N′-(1-(2-oxo-2H-chromen-3-yl)ethylidene)propanehydrazide], in assay [1], the IC50 was determined as 4.64 µM and the “F, activity fold” value was determined as 1.00.
In the case of `CC(C)Cc1ccc(C(C)C(=O)NNC(=O)c2cc3cc([N+](=O)[O-])ccc3oc2=O)cc1` (centres unmarked) [7f, N′-(2-(4-Isobutylphenyl)propanoyl)-6-nitro-2-oxo-2H-chromene-3-carbohydrazide], the IC50 amounted to 0.982 µM in assay [2] and 6.25 µM in assay [1]. For the same molecule, the “F, activity fold” value in assay [1] is given as 0.74.
As for `C/C(=N\NC(=O)C(C)c1ccc(CC(C)C)cc1)c1cc2cc(Cl)ccc2oc1=O` (centres unmarked) [6g, (E)-N′-(1-(6-Chloro-2-oxo-2H-chromen-3-yl)ethylidene)-2-(4-isobutylphenyl)propanehydrazide], in assay [1], the concentration for half-maximal inhibition (IC50) came out at 2.56 µM and the “F, activity fold” value is listed as 1.80.
For the molecule `CC(C)Cc1ccc(C(C)c2nnc(-c3cc4cc(Br)cc(Br)c4oc3=O)o2)cc1` (centres unmarked) [8e, 6,8-Dibromo-3-(5-(1-(4-isobutylphenyl)ethyl)-1,3,4-oxadiazol-2-yl)-2H-chromen-2-one], in assay [1], the IC50 was above 200 µM.
Consider `C/C(=N\NC(=O)C(C)c1ccc(CC(C)C)cc1)c1cc2cc(Br)cc(Br)c2oc1=O` (centres unmarked) [6c, (E)-N′-(1-(6,8-Dibromo-2-oxo-2H-chromen-3-yl)ethylidene)-2-(4-isobutylphenyl)propanehydrazide], for which, in assay [2], the IC50 was 2.67 µM. Moreover, in assay [1], the “activity improvement compared to gefitinib (fold)” value is “approximately 10 fold”; the concentration for half-maximal inhibition (IC50) amounted to 0.606 µM; the “F, activity fold” value came to 7.61. In addition, in assay [3], the IC50 is 32.2 µM and the “SI = IC50(HEK293)/IC50(HeLa)” value came out at 53.18.
`CC(C)Cc1ccc(C(C)C(=O)NNC(=O)c2cc3ccccc3oc2=O)cc1` (centres unmarked) [7a, N′-(2-(4-Isobutylphenyl)propanoyl)-2-oxo-2H-chromene-3-carbohydrazide]: the IC50 in assay [2] stood at 2.82 µM; in assay [1], 4.61 µM. Also, the “F, activity fold” value in assay [1] is 1.00.
For `CC(C)Cc1ccc(C(C)C(=O)NNC(=O)c2cc3cc(Cl)ccc3oc2=O)cc1` (centres unmarked) [7d, 6-Chloro-N′-(2-(4-isobutylphenyl)propanoyl)-2-oxo-2H-chromene-3-carbohydrazide], in assay [1], the half-maximal inhibitory concentration (IC50) came out at 137 µM and the “F, activity fold” value is reported as 0.03.
On to `CC(C)Cc1ccc(C(C)c2nnc(-c3cc4ccccc4oc3=O)o2)cc1` (centres unmarked) [8a, 3-(5-(1-(4-Isobutylphenyl)ethyl)-1,3,4-oxadiazol-2-yl)-2H-chromen-2-one], for which, in assay [1], the IC50 was 4.66 µM and the “F, activity fold” value amounted to 1.00.
For the molecule `C/C(=N\NC(=O)C(C)c1ccc(CC(C)C)cc1)c1cc2ccc(O)cc2oc1=O` (centres unmarked) [6d, (E)-N′-(1-(7-Hydroxy-2-oxo-2H-chromen-3-yl)ethylidene)-2-(4-isobutylphenyl)propanehydrazide], the IC50 is 1.04 µM in assay [2] and 6.65 µM in assay [1]. For the same molecule, the “F, activity fold” value in assay [1] was determined as 0.69.
Turning to `CC(C)Cc1ccc(C(C)C(=O)NNC(=O)c2cc3cc(F)ccc3oc2=O)cc1` (centres unmarked) [7e, 6-Fluoro-N′-(2-(4-isobutylphenyl)propanoyl)-2-oxo-2H-chromene-3-carbohydrazide], the IC50 in assay [2] was found to be 0.294 µM; in assay [1], 3.68 µM. Besides, the “F, activity fold” value in assay [1] stood at 1.25.
In the case of `CC(C)Cc1ccc(C(C)C(=O)NNC(=O)c2cc3cc(Br)cc(Br)c3oc2=O)cc1` (centres unmarked) [7h, 6,8-Dibromo-N′-(2-(4-isobutylphenyl)propanoyl)-2-oxo-2H-chromene-3-carbohydrazide], in assay [1], the concentration for half-maximal inhibition (IC50) worked out at 0.889 µM and the “F, activity fold” value was 5.18.
